Data on 1 compound can be found in ChEMBL document CHEMBL1909531, “Mitochondrial respiration inhibitors suppress protein translation and hypoxic signaling via the hyperphosphorylation and inactivation of translation initiation factor eIF2α and elongation factor eEF2” (J Nat Prod, 2011).

Calls of active or inactive are those of the source. The rule behind the calls is not given here.

In experiment [1] the test system is T47D. In words: Inhibition of HIF1beta protein accumulation under hypoxic condition in human T47D cells at 3 uM after 4 hrs by Western blot analysis. The format is functional, cell-based.
A further experiment relates to PC-3. Kind of experiment: Antiproliferative activity against human PC3 cells assessed as cell viability by SRB assay. The format is functional, cell-based. A digest of the protocol:
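Cells grown in DMEM/F12 with 10% FBS, penicillin and streptomycin; 96-well viability assay, 2-day or 6-day exposure, with medium (5% FBS) and compound renewed after 3 days in the 6-day study. Read by optical density; % inhibition = [1 − (ODtreated/ODcontrol)] × 100 versus medium control.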

Experiment [2] addresses Serine/threonine-protein kinase mTOR (Homo sapiens) (UniProt P42345). Kind of experiment: Inhibition of mTOR-mediated 4E-BP1 phosphorylation on Thr 37/46 in human MDA-MB-231 cells at 1 to 10 uM after 30 mins by Western blotting. The format is cell-based.
In experiment [3] the target is T1, Hypoxia inducible factors; HIF-1-alpha, HIF-2-alpha (Homo sapiens, UniProt Q16665+Q99814). In words: Inhibition of HIF1-mediated induction of secreted VEGF protein in human T47D cells at 3 uM after 16 hrs by ELISA under normoxic condition. The format is cell-based.
Experiment [4] addresses Serine/threonine-protein kinase mTOR (Homo sapiens) (UniProt P42345). Kind of experiment: Inhibition of mTOR-mediated rpS6 phosphorylation on Ser 235/236 in human T47D cells at 1 to 10 uM after 30 mins by Western blotting. The format is cell-based.
Experiment [5] has as its system T47D. In words: Inhibition of HIF1alpha protein accumulation under hypoxic condition in human T47D cells at 3 uM after 4 hrs by Western blot analysis. The experiment is classed as functional, cell-based.
Experiment [6] addresses T1, Hypoxia inducible factors; HIF-1-alpha, HIF-2-alpha. Kind of experiment: Inhibition of HIF1-mediated induction of secreted VEGF protein in hypoxia-stimulated human T47D cells at 0.3 uM after 16 hrs by ELISA. The format is cell-based.
Experiment [7] relates to T47D. Kind of experiment: Inhibition of cellular respiration in human T47D cells at 0.3 uM in presence of complex 2 substrate succinate. The experiment is classed as functional, cell-based. A digest of the protocol: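 Permeabilized T47D cells, oxygen consumption measured by Clark-type electrode. Complex I respiration started with malate plus pyruvate; succinate added as complex II substrate.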

Experiment [8] concerns the target Serine/threonine-protein kinase mTOR (Homo sapiens) (UniProt P42345). Kind of experiment: Inhibition of mTOR-mediated eIF4E phosphorylation on Ser 209 in human MDA-MB-231 cells at 1 to 10 uM after 30 mins by Western blotting. The format is cell-based.
Experiment [9] has as its system T47D. Kind of experiment: Reduction in ATP level in human T47D cells by HPLC-UV analysis at 1 uM after 72 hrs. The experiment is classed as functional, cell-based. A digest of the protocol:
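Cells seeded at 5 × 10^5 per well in DMEM/F12 with 10% FBS; after 24 h, half the medium was replaced with serum-free medium containing compound. Cells washed with cold DPBS, extracted with cold 0.4 M perchloric acid, neutralized with K2CO3. Nucleotides quantified by C18 HPLC-UV, 50 mM potassium phosphate pH 6.0/MeOH mobile phase, 0.7 mL/min.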

In experiment [10] the test system is T47D. In words: Inhibition of 1, 10-phenanthroline-induced HIF1alpha protein accumulation in human T47D cells at 3 uM after 4 hrs by Western blot analysis. The experiment is classed as functional, cell-based.
In experiment [11] the target is Serine/threonine-protein kinase mTOR (Homo sapiens) (UniProt P42345). Kind of experiment: Inhibition of mTOR in human T47D cells assessed as eEF2 hyperphosphorylation on Ser 56 at 1 to 10 uM after 30 mins by Western blotting. The format is cell-based. A digest of the protocol: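 Cells seeded at 0.8 × 10^6 per well, exposed 30 min at 37 °C, 5% CO2, in DMEM/F12 with 5% FBS. Lysed in modified RIPA (pH 7.6) with protease and phosphatase inhibitors; 40 µg protein run on 4–20% gels, nitrocellulose transfer. Phospho-specific and total eIF2α/eEF2 primaries at 1:1,000, HRP anti-rabbit at 1:2000, chemiluminescence on film.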

The subject of the next experiment is MDA-MB-231. Kind of experiment: Reduction in ATP level in human MDA-MB-231 cells after 72 hrs by HPLC-UV analysis. The experiment is classed as functional, cell-based. A digest of the protocol:
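5 × 10^5 cells per well seeded in DMEM/F12 with 10% FBS. After 24 h, half the medium replaced with serum-free DMEM/F12 containing compound. After exposure, cells washed in cold DPBS and extracted with cold 0.4 M perchloric acid, then neutralized with K2CO3. ATP quantified by reversed-phase C18 HPLC-UV using 50 mM potassium phosphate pH 6.0/MeOH at 0.7 mL/min.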

Experiment [12] has as its target T1, Hypoxia inducible factors; HIF-1-alpha, HIF-2-alpha. Kind of experiment: Inhibition of HIF1-mediated induction of VEGF mRNA expression in human T47D cells at 3 uM after 16 hrs by RT-PCR analysis under normoxic condition. The experiment is classed as cell-based.

For the compound `CC(C)CC(=O)O[C@@H]1CC[C@]2(C)[C@H]3CC[C@]45C[C@]4(CC[C@@H]5[C@@H]4C[C@H]([C@@H]5OC5(C)C)OC4O)[C@]3(C)[C@H](O)C[C@H]2C1(C)C` (some centres undefined) [SKIMMIAREPIN A], the inhibition result (in the experiment with T47D [1]; in experiment [2]; in [3]; in experiment [4]; in the experiment with T47D [7]; in experiment [8]) was “inactive” each time. The inhibition result (in the experiment on T47D [10]; in experiment [12]) was “inactive” throughout. Besides, the result in the experiment with PC-3 and with T47D [9] was Active. Besides, the inhibition entry (in the experiment on T47D [5]; in [6]) was “Active” in each case. In addition, the Activity result (in experiment [11]; in the experiment with MDA-MB-231) was “Dose-dependent effect” in each case.
